According to PMC9486889 (Japanese Journal of Clinical Oncology, 2022):

Assay: Phase I dose-escalation: DLT/MTD and treatment-emergent adverse events
Assay type: in vivo, Japanese patients
Method in brief: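 Open-label, non-randomized 3+3 dose escalation, starting at 30 mg oral BIW with planned escalation to 50 mg, in continuous 4-week cycles. The DLT window was 28 days from first dose. DLTs were grade 4 hematologic toxicity, grade ≥3 febrile neutropenia, grade 3 thrombocytopenia with significant bleeding, other grade ≥3 non-hematologic toxicity, or troponin rising on 3 consecutive days. AEs were coded by MedDRA 19.1 and graded by CTCAE 4.03.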

Nc1cc(F)ccc1NC(=O)c1ccc(CNC(=O)/C=C/c2cccnc2)cc1 [HBI-8000, tucidinostat]
92.9%: Patients with at least one TEAE (all 14 patients)
four: TEAEs that led to dose reduction or dose delay (40 mg BIW cohort) | TEAEs that led to treatment discontinuation (40 mg BIW cohort)
2 (28.6) n (%): TEAE: Back pain (40 mg BIW (N = 7)) | TEAE: Decreased appetite (40 mg BIW (N = 7)) | TEAE: Nasopharyngitis (40 mg BIW (N = 7)) | TEAE: Nausea (40 mg BIW (N = 7)) | TEAE: Neutropenia (40 mg BIW (N = 7)) | TEAE: Pyrexia (40 mg BIW (N = 7)) | TEAE: Weight decreased (40 mg BIW (N = 7))
3 (21.4) n (%): TEAE: Decreased appetite (Total (N = 14)) | TEAE: Dysgeusia (Total (N = 14)) | TEAE: Hypocalcaemia (Total (N = 14)) | TEAE: Hypokalaemia (Total (N = 14)) | TEAE: Nausea (Total (N = 14)) | TEAE: Neutropenia (Total (N = 14)) | TEAE: Pyrexia (Total (N = 14)) | TEAE: Weight decreased (Total (N = 14))
4 (28.6) n (%): TEAE: Diarrhoea (Total (N = 14)) | TEAE: Fatigue (Total (N = 14)) | TEAE: White blood cell count decreased (Total (N = 14))
40 mg BIW: Recommended phase II dose (RP2D) (oral) | Maximum tolerated dose (MTD) (oral, 4-week cycles)
6 (42.9) n (%): TEAE: Platelet count decreased (Total (N = 14)) | TEAE: Thrombocytopenia (Total (N = 14))
13 (92.9) n (%): Number of patients with at least one related TEAE (Total (N = 14))
4 (57.1) n (%): TEAE: Thrombocytopenia (40 mg BIW (N = 7))
42.9%: TEAEs that led to treatment discontinuation (all 14 patients)
1 (14.3) n (%): TEAE: Abdominal pain (40 mg BIW (N = 7)) | TEAE: C-reactive protein increased (40 mg BIW (N = 7)) | TEAE: Diarrhoea (40 mg BIW (N = 7)) | TEAE: Dysgeusia (40 mg BIW (N = 7)) | TEAE: Fatigue (40 mg BIW (N = 7)) | TEAE: Headache (40 mg BIW (N = 7)) | TEAE: Hypertriglyceridaemia (40 mg BIW (N = 7)) | TEAE: Hypokalaemia (40 mg BIW (N = 7)) | TEAE: Insomnia (40 mg BIW (N = 7)) | TEAE: White blood cell count decreased (40 mg BIW (N = 7))
1 (7.1) n (%): Grade 3 TEAE: Abdominal pain (Total (N = 14)) | Grade 3 TEAE: Alanine aminotransferase increased (Total (N = 14)) | Grade 3 TEAE: Anaemia (Total (N = 14)) | Grade 3 TEAE: Blood creatine phosphokinase increased (Total (N = 14)) | Grade 3 TEAE: Enterocolitis (Total (N = 14)) | Grade 3 TEAE: Erythema multiforme (Total (N = 14)) | Grade 3 TEAE: Erythema nodosum (Total (N = 14)) | Grade 3 TEAE: Hyperglycaemia (Total (N = 14)) | Grade 3 TEAE: Hypertriglyceridaemia (Total (N = 14)) | Grade 3 TEAE: Lymphocyte count decreased (Total (N = 14)) | Grade 3 TEAE: Neutropenia (Total (N = 14)) | Grade 3 TEAE: Parkinsonism (Total (N = 14)) | Grade 3 TEAE: Pyrexia (Total (N = 14)) | Grade 3 TEAE: Rash generalized (Total (N = 14))
3 (42.9) n (%): TEAE: Hypocalcaemia (40 mg BIW (N = 7)) | TEAE: Platelet count decreased (40 mg BIW (N = 7))
0 (0) n (%): Grade 4 TEAE: Thrombocytopenia (40 mg BIW (N = 7)) | Grade 4 TEAE: White blood cell count decreased (40 mg BIW (N = 7)) | TEAE: Anaemia (40 mg BIW (N = 7)) | TEAE: Hyperuricaemia (40 mg BIW (N = 7)) | TEAE: Neutrophil count decreased (40 mg BIW (N = 7)) | Grade 4 TEAE: Abdominal pain (Total (N = 14)) | Grade 4 TEAE: Alanine aminotransferase increased (Total (N = 14)) | Grade 4 TEAE: Anaemia (Total (N = 14)) | Grade 4 TEAE: Blood creatine phosphokinase increased (Total (N = 14)) | Grade 4 TEAE: Enterocolitis (Total (N = 14)) | Grade 4 TEAE: Erythema multiforme (Total (N = 14)) | Grade 4 TEAE: Erythema nodosum (Total (N = 14)) | Grade 4 TEAE: Hyperglycaemia (Total (N = 14)) | Grade 4 TEAE: Hypertriglyceridaemia (Total (N = 14)) | Grade 4 TEAE: Lymphocyte count decreased (Total (N = 14)) | Grade 4 TEAE: Neutrophil count decreased (Total (N = 14)) | Grade 4 TEAE: Parkinsonism (Total (N = 14)) | Grade 4 TEAE: Pyrexia (Total (N = 14)) | Grade 4 TEAE: Rash generalized (Total (N = 14)) | Grade 4 TEAE: Thrombocytopenia (Total (N = 14)) | Grade 4 TEAE: White blood cell count decreased (Total (N = 14))
9 (64.3) n (%): Grade 3: Number of patients with at least one TEAE (Total (N = 14))
5 (35.7) n (%): TEAE: Anaemia (Total (N = 14))
7 (100) n (%): Number of patients with at least one related TEAE (40 mg BIW (N = 7))
28.6%: Platelet count decreased leading to dose reduction or dose delay (all 14 patients)
14.3%: Neutrophil count decreased leading to dose reduction or dose delay (all 14 patients)
2 (14.3) n (%): Grade 3 TEAE: Neutrophil count decreased (Total (N = 14)) | Grade 3 TEAE: Thrombocytopenia (Total (N = 14)) | Grade 3 TEAE: White blood cell count decreased (Total (N = 14)) | Grade 4: Number of patients with at least one TEAE (Total (N = 14)) | Grade 4 TEAE: Neutropenia (Total (N = 14)) | TEAE: Abdominal pain (Total (N = 14)) | TEAE: Back pain (Total (N = 14)) | TEAE: C-reactive protein increased (Total (N = 14)) | TEAE: Headache (Total (N = 14)) | TEAE: Hypertriglyceridaemia (Total (N = 14)) | TEAE: Hyperuricaemia (Total (N = 14)) | TEAE: Insomnia (Total (N = 14)) | TEAE: Nasopharyngitis (Total (N = 14)) | TEAE: Neutrophil count decreased (Total (N = 14))
57.1%: Incidence of thrombocytopenia (40 mg BIW cohort) | TEAEs that led to dose reduction or dose delay (all 14 patients)
